From ChEMBL document CHEMBL1130433, “Effects of log P and phenyl ring conformation on the binding of 5-phenylhydantoins to the voltage-dependent sodium channel” (J Med Chem, 1997) come the findings set out here.

The target of the assay is Sodium channel alpha subunits; brain (Types I, II, III) (Rattus norvegicus, UniProt P04775+P04774+P08104). Put plainly: Inhibition of [3H]BTX-B binding to Neuronal voltage-dependent sodium channel of rat cerebral cortex synaptoneurosomes. It is filed as tissue-based. In a few lines: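 Ice-cold buffer dilution, GF/C filtration, scintillation counting. Nonspecific binding measured with 300 μM veratridine. Triplicates with a 40 μM DPH control tube. IC50 by Probit analysis, excluding points below 10% or above 90% inhibition.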
Consider `O=C1NC(=O)C2(CCc3ccccc32)N1` (centres undefined), for which the half-maximal inhibitory concentration (IC50) – broadly, the concentration that gives 50% inhibition – stood at 2112 µM. On to `O=C1NC(=O)C2(CCCCc3ccccc32)N1` (centres undefined), for which the IC50 came out at 251 µM. This IC50 lies about 8.4-fold lower than the previous one. The same measure for `CCCCC1(c2cccc(C)c2)NC(=O)NC1=O` (centres undefined): 58 µM; for `O=C1NC(=O)C2(CCCc3ccccc32)N1` (centres undefined): 851 µM. Turning to `CCCCC1(c2ccc(C)cc2)NC(=O)NC1=O` (centres undefined), the IC50 amounted to 95 µM.

The molecule `CC12C(=O)NC(=O)N1CCc1ccccc12` (centres undefined) registered a half-maximal inhibitory concentration (IC50) of 250 µM. The value for `O=C1NC(=O)C2(CCCCCc3ccccc32)N1` (centres undefined) was 251 µM; that for `CCN1C(=O)NC(=O)[C@@]1(C)c1ccccc1` was 720 µM; that for `CCCCC1(c2ccccc2C)NC(=O)NC1=O` (centres undefined) was 225 µM.
